Experimental data reported in ChEMBL document CHEMBL3739312, “Triazole-curcuminoids: A new class of derivatives for 'tuning' curcumin bioactivities?” (Bioorg Med Chem, 2016).
Active and inactive are the calls of the source. The rule behind the calls is not given here.

Columns and labels:
SH-SY5Y [1] = experiment: Antiproliferative activity against human SH-SY5Y cells assessed as cell viability at 40 uM after 48 hrs relative to control; type: functional; details: read-out: Activity
Summary of the method: (§1)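 Single fixed concentration of 40 µM against HeLa or SH-SY5Y cells; viability given as mean ± S.E.M., n = 8 from two separate experiments.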

HeLa [2] = experiment: Antiproliferative activity against human HeLa cells assessed as cell viability at 40 uM after 48 hrs relative to control; type: functional; details: read-out: Activity; summary of the method: as §1
HeLa [3] = experiment: Inhibition of TNFalpha-induced NFkappaB activation assessed as TNFalpha-induced transcription level in human HeLa cells at 30 uM incubated for 6 hrs by luciferase reporter gene assay; type: cell-based; set-up: scale not given: the % may be the effect or the level left
Summary of the method: (§2)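 HeLa NF-κB luciferase reporter: cells plated at 5 × 10³/well; after 8 h, TNFα (20 ng/mL) applied for 6 h with or without compound. Firefly luciferase normalized to pRLTK Renilla by dual-luciferase read-out; n = 6–11 from 3–6 experiments.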

SH-SY5Y [4] = experiment: Antiproliferative activity against human SH-SY5Y cells assessed as cell viability after 48 hrs; type: functional, cell-based
HeLa [5] = experiment: Antiproliferative activity against human HeLa cells assessed as cell viability after 48 hrs; type: functional, cell-based
Tubulin (Homo sapiens) [6] = molecular target: T1, Tubulin (Homo sapiens) (UniProt P68371+Q9H4B7+P0DPH7+P68366+Q13509+Q71U36+P04350+Q3ZCM7+P07437+P68363+Q9BQE3+Q6PEY2+Q13885+Q9BVA1+Q9BUF5); experiment: Inhibition of tubulin (unknown origin) polymerization up to 60 uM; type: protein-complex assay
Summary of the method: (§3)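 Cell-free fluorescence-based tubulin polymerization kit; compound tested from 10 µM up to 60 µM.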

Tubulin (Homo sapiens) [7] = molecular target: T1, Tubulin (Homo sapiens); experiment: Inhibition of tubulin polymerization in human HeLa cells assessed as increase in soluble fraction incubated for 16 hrs by cellular assay; type: cell-based
Summary of the method: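 HeLa cells exposed 16 h; proteins extracted in presence of paclitaxel, pelletable and soluble fractions separated and resolved by SDS–PAGE.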

Tubulin (Homo sapiens) [8] = molecular target: T1, Tubulin (Homo sapiens); experiment: Inhibition of tubulin (unknown origin) polymerization at 10 uM; type: protein-complex assay; summary of the method: as §3
HeLa [9] = experiment: Cell cycle arrest in human HeLa cells at IC50 to 2 times IC50 after 8 hrs by FACS analysis; type: functional, cell-based
Summary of the method: (§4)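 HeLa cells seeded at 6 × 10⁵ cells/well, starved overnight, then exposed at IC50, 2× and 3× IC50 for 8 h or 16 h. Cells fixed in 70% EtOH overnight at −20 °C, then RNase-treated (100 µg/mL, 1 h, 37 °C) before cell-cycle phase analysis.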

HeLa [10] = experiment: Cell cycle arrest in human HeLa cells assessed as accumulation at […] phase at IC50 to 2 times IC50 after 16 hrs by FACS analysis; type: functional, cell-based; summary of the method: as §4
HeLa [11] = experiment: Potentiation of TNFalpha-induced NFkappaB activation in human HeLa cells at 3 uM incubated for 6 hrs by luciferase reporter gene assay; type: cell-based; summary of the method: as §2

Structure (SMILES) | viability at 40 µM (SH-SY5Y [1]) | viability at 40 µM (HeLa [2]) | Activity (HeLa [3]) | IC50 (SH-SY5Y [4]) | IC50 (HeLa [5]) | Activity (Tubulin (Homo sapiens) [6]) | inhibition (Tubulin (Homo sapiens) [7]) | Activity (Tubulin (Homo sapiens) [8]) | inhibition (Tubulin (Homo sapiens) [6]) | Activity (HeLa [9]) | Activity (HeLa [10]) | fold change (FC) (HeLa [11])
Oc1ccc(/C=C/c2cn(/C=C/c3ccccc3)nn2)cc1 | 70.6% | 39.5% | 85.4% | – | – | – | – | – | – | – | – | –
COc1ccc(/C=C/c2cn(/C=C/c3ccc(O)cc3)nn2)cc1 | 25.7% | 66.3% | 131% | 11.3 µM | 34 µM | – | – | – | – | – | – | –
Oc1ccc(/C=C/n2cc(/C=C/c3ccc(O)c(O)c3)nn2)cc1 | 60.4% | 60.1% | 124% | – | – | – | – | – | – | – | – | –
COc1cccc(/C=C/n2cc(/C=C/c3ccccc3)nn2)c1 | 107% | 82.1% | 76.1% | – | – | – | – | – | – | – | – | –
COc1cccc(/C=C/n2cc(/C=C/c3cc(OC)c(OC)c(OC)c3)nn2)c1 | 99.9% | 77.9% | 42.2% | – | – | inactive | inactive | – | – | – | – | –
COc1cccc(/C=C/c2cn(/C=C/c3cccc(OC)c3)nn2)c1 | 71.4% | 92.8% | 71% | – | – | – | – | – | – | – | – | –
C(=C\c1cn(/C=C/c2ccccc2)nn1)/c1ccccc1 | 118% | 70% | 79.9% | – | – | – | – | – | – | – | – | –
COc1cc(/C=C/n2cc(/C=C/c3ccc(O)cc3)nn2)ccc1O | 50.3% | 83.5% | 73.2% | – | – | – | – | – | – | – | – | –
COc1cc(/C=C/C(=O)CC(=O)/C=C/c2ccc(O)c(OC)c2)ccc1O [CURCUMIN] | 22.6% | 42.5% | 60.5% | 16.1 µM | 21.8 µM | – | inactive | inactive | Active | inactive | Active | –
COc1cccc(/C=C/c2cn(/C=C/c3ccc(O)cc3)nn2)c1 | 37.9% | 30.4% | 61.5% | 9 µM | 17.2 µM | – | – | – | – | – | – | –
Oc1ccc(/C=C/c2cn(/C=C/c3ccc(O)cc3)nn2)cc1 | 49.6% | 55.3% | 112% | – | – | – | – | – | – | – | – | –
COc1ccc(/C=C/c2cn(/C=C/c3ccc(O)c(OC)c3)nn2)cc1 | 50% | 67.9% | 146% | – | – | – | – | – | – | – | – | –
COc1cc(/C=C/c2cn(/C=C/c3ccc(O)c(OC)c3)nn2)ccc1O | 36.1% | 50.5% | 48% | 17.8 µM | 36.4 µM | inactive | inactive | – | – | – | – | 2
COc1cccc(/C=C/n2cc(/C=C/c3ccc(O)c(O)c3)nn2)c1 | 27.7% | 16.6% | 97% | 17 µM | 18.7 µM | – | – | – | – | – | – | –
COc1cccc(/C=C/n2cc(/C=C/c3ccc(O)cc3)nn2)c1 | 68.9% | 41.9% | 94.3% | – | – | – | – | – | – | – | – | –
COc1cccc(/C=C/c2cn(/C=C/c3ccccc3)nn2)c1 | 88.7% | 93.9% | 87% | – | – | – | – | – | – | – | – | –
COc1cccc(/C=C/n2cc(/C=C/c3ccc(O)c(OC)c3)nn2)c1 | 66.3% | 66.9% | 57% | – | – | – | – | – | – | – | – | –
COc1cc(/C=C/c2cn(/C=C/c3ccccc3)nn2)cc(OC)c1OC | 69.2% | 52.1% | 65.3% | – | – | – | – | – | – | – | – | –
Oc1ccc(/C=C/c2cn(/C=C/c3ccccc3)nn2)cc1O | 40.1% | 18.4% | 167% | – | – | – | – | – | – | – | – | –
COc1ccc(/C=C/c2cn(/C=C/c3cccc(OC)c3)nn2)cc1 | 52% | 55.1% | 81.3% | – | – | – | – | – | – | – | – | –
COc1cccc(/C=C/c2cn(/C=C/c3ccc(O)c(OC)c3)nn2)c1 (mixture of isomers) | 65.3% | 38.7% | 88.9% | – | – | – | – | – | – | – | – | –
COc1cc(/C=C/n2cc(/C=C/c3cc(OC)c(OC)c(OC)c3)nn2)ccc1O | 23.5% | 23% | 27.5% | 7.8 µM | 13.6 µM | inactive | inactive | – | – | inactive | Active | –
COc1cc(/C=C/c2cn(/C=C/c3ccc(O)cc3)nn2)cc(OC)c1OC | 21.3% | 19.2% | 14.6% | 1.7 µM | 1.5 µM | inactive | inactive | – | – | inactive | Active | –
COc1cc(/C=C/n2cc(/C=C/c3ccccc3)nn2)ccc1O | 86.7% | 84.3% | 144% | – | – | – | – | – | – | – | – | –
Oc1ccc(/C=C/n2cc(/C=C/c3ccccc3)nn2)cc1 | 48% | 50.7% | 88.9% | – | – | – | – | – | – | – | – | –
COc1ccc(/C=C/c2cn(/C=C/c3ccccc3)nn2)cc1 | 126% | 69.2% | 74.5% | – | – | – | – | – | – | – | – | –
COc1ccc(/C=C/c2cn(/C=C/c3ccc(O)c(OC)c3)nn2)cc1O | 18.1% | 7.9% | 15.3% | 6.9 µM | 11.7 µM | inactive | inactive | – | – | inactive | Active | –
COc1cc(/C=C/c2cn(/C=C/c3ccccc3)nn2)ccc1O | 110% | 79.5% | 138% | – | – | – | – | – | – | – | – | –
COc1cc(/C=C/c2cn(/C=C/c3ccc(O)cc3)nn2)ccc1O | 55.4% | 56.8% | 96% | – | – | – | – | – | – | – | – | –
